Published values from different studies.
Target: Serine/threonine-protein kinase PLK1 (PLK1, Homo sapiens, UniProt P53350)

For NS(=O)(=O)c1cc(NC(=O)Cc2ccccc2)ccc1Oc1cccc(Cl)c1, the remaining binding was 73% (cell-free assay, competition with immobilised ligand; 1 µM).
CC(C)(C)c1ccc(-c2nc(CBr)nn2-c2cccc(O)c2)cc1 gave a remaining binding of 84% (cell-free assay, competition with immobilised ligand; 10 µM).
The remaining binding of N#Cc1ccc(Nc2ccc3[nH]c(=O)[nH]c3c2)c(Cl)c1 is reported as 100% (cell-free assay, competition with immobilised ligand; 1 µM).
C[C@@H]1CCN(c2nccc(-c3cnn4ncccc34)n2)C1 has a remaining binding of 76% (binding; 1 µM).
CC1=C(C#N)C(c2ccc3c(c2)c(NC(=O)c2ccccc2C)nn3C)C(C#N)=C(C)N1 has a remaining binding of 85% (cell-free assay, competition with immobilised ligand; 1 µM).
COc1cnc(Nc2cccc(S(N)(=O)=O)c2)nc1N1CCN(c2ccccc2)CC1 has a remaining binding of 79% (binding, competition with immobilised ligand; 1 µM).
c1ccc(N2CCN(Cc3nc4ccccc4[nH]3)CC2)nc1 has a remaining binding of 100% (binding, competition with immobilised ligand; 1 µM).
For C=CC(=O)N1CCC(C(=O)NCC(=O)N2CCN(c3nc(-c4cnc(N)nc4C(F)F)nc(N4CCOCC4)n3)CC2)CC1, the remaining binding was 99% (binding, competition with immobilised ligand; 1 µM).
Cc1c(C(=O)O)cc(-c2ccc(C3CCNCC3)cc2)c2ccc(-c3ccc(C(F)(F)F)cc3)cc12 has a remaining binding of 94% (binding, competition with immobilised ligand; 1 µM).
The remaining binding of Cc1cnn2ncc(-c3ccnc(N(C)C)n3)c2c1 is reported as 84% (binding; 1 µM).
With CN(C(=O)c1ccccc1)c1cc(N(C)c2ccc3c(c2)CCc2ccc(C(=O)NCCN4CCOCC4)cc2C3=O)ccc1F the remaining binding was 100% (cell-free assay, competition with immobilised ligand; 1 µM).
For COc1ncc2cc3ccccc3nc2c1C#N, the remaining binding was 73% (cell-free assay, competition with immobilised ligand; 5 µM).
The remaining binding of O=C(c1ccc(Nc2ncc(Cl)c(-c3cc4ccccc4s3)n2)cc1)N1CCC(N2CCCC2)CC1 is reported as 57% (binding, competition with immobilised ligand; 1 µM).
For C[C@@H]1CN(c2ccc3ncc(-c4ccc5[nH]nc(C6CC6)c5c4)n3n2)C[C@H](C)O1, the remaining binding was 96% (binding, competition with immobilised ligand; 0.5 µM).
With N[C@@H]1CCN(c2nccc(-c3cnn4ncccc34)n2)C1 the remaining binding was 100% (binding; 1 µM).
c1cncc(-c2cccc(Nc3nccc(NC4CCCCC4)n3)c2)c1 gave a remaining binding of 78% (binding, competition with immobilised ligand; 10 µM).
CC1CCCN1c1nccc(-c2cnn3ncccc23)n1 (centres unmarked) has a remaining binding of 100% (binding; 1 µM).
The remaining binding of O=C(Nc1c[nH]nc1C(=O)NC1CCNCC1)c1cc(F)cc(F)c1 is reported as 100% (binding, competition with immobilised ligand; 1 µM).
O=C(NCCCN1CCOCC1)c1ccc(Nc2ncc(Cl)c(-c3ccc(Cl)s3)n2)cc1 has a remaining binding of 22% (binding, competition with immobilised ligand; 1 µM).
COc1ccnn2ncc(-c3ccnc(N(C)C)n3)c12 has a remaining binding of 94% (binding; 1 µM).
For CO[C@@H](C)c1c(Nc2ccc([C@@H](N(C)C(=O)C3CCS(=O)(=O)CC3)C(F)(F)F)cc2)cnc2cc(Cl)nn12, the remaining binding was 87% (cell-free assay, competition with immobilised ligand; 1 µM).
FC(F)(F)Oc1cccc(-c2cnc3ccc(-c4ccncc4)nn23)c1 has a remaining binding of 93% (cell-free assay, competition with immobilised ligand; 5 µM).
C[C@H](c1cccc(C#N)c1)n1cc(Cl)cc(C(N)=O)c1=N gave a remaining binding of 89% (cell-free assay, competition with immobilised ligand; 1 µM).
C[C@@H](c1ccc(-n2cnc3c(N)ncnc32)cc1)N1CCc2nn(C)c(Cc3ccccc3)c2C1=O has a remaining binding of 86% (binding, competition with immobilised ligand; 0.1 µM).
c1cnn2ncc(-c3ccnc(N4CCC45COC5)n3)c2c1 has a remaining binding of 72% (binding; 1 µM).
The remaining binding of O=C(NCCCN1CCOCC1)c1ccc(Nc2nccc(-c3cc4ccccc4s3)n2)cc1 is reported as 77% (binding, competition with immobilised ligand; 1 µM).
